In assay [1] the test system is Acinetobacter baumannii. Kind of assay: Antibacterial activity against Acinetobacter baumannii ATCC 19606 using iron-replete M9 minimal media after 15 hrs by broth microdilution assay. The format is functional, organism-based. The note with it: ATCC 19606 = CIP 70.34 = JCM 6841. The procedure, abridged: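 ATCC 19606 grown overnight at 30 °C on LB agar, washed twice in dipyridyl-containing M9/casamino acids medium, then diluted to A600 0.0003 in M9 minimal medium with 0.2% casamino acids plus 200 μM FeCl3. Inhibitors from DMSO at 100 μM final, in triplicate. Controls were tetracycline (100 ng/mL) and 1% DMSO. Incubated at 30 °C, A600 measured at 15 h.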

The test system of assay [2] is Mycobacterium tuberculosis. The assay can be described thus: Bacteriostatic activity against Mycobacterium tuberculosis H37Rv using iron-replete GAST media after 10 to 14 days by broth microdilution assay. In kind it is functional. The procedure, abridged:
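Broth microdilution in GAST supplemented with 200 μM FeCl₃, in quadruplicate, with compounds from DMSO stocks and DMSO-matched controls. Isoniazid served as positive control. Inoculum 10⁴–10⁵ cells/assay, 100 μL/well, 37 °C. OD₆₂₀ was read at 10–14 days, when untreated controls reached 0.2–0.3.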
On the technique in general: Broth dilution looks for growth in wells or tubes with falling amounts of substance.

Assay [3] has as its system Mycobacterium tuberculosis. Kind of assay: Bacteriostatic activity against Mycobacterium tuberculosis H37Rv using iron-deficient GAST media after 10 to 14 days by broth microdilution assay. The format is functional. The essentials:
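Broth microdilution in iron-deficient GAST, in quadruplicate, with compounds from DMSO stocks and DMSO-matched control wells. Isoniazid served as positive control. Initial density 10⁴–10⁵ cells/assay, 100 μL/well, 37 °C. Growth was read as OD at 620 nm at 10–14 days, when untreated controls reached OD₆₂₀ 0.2–0.3.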

The test system of assay [4] is Acinetobacter baumannii. Kind of assay: Antibacterial activity against Acinetobacter baumannii ATCC 19606 using iron-deficient M9 minimal media after 15 hrs by broth microdilution assay. In kind it is functional, organism-based. The note with it: ATCC 19606 = CIP 70.34 = JCM 6841. The essentials:
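ATCC 19606 grown overnight at 30 °C on LB agar, washed twice and resuspended in M9 minimal medium with 0.2% casamino acids and 200 μM dipyridyl. Inoculated at A600 0.0003 in this medium plus 1 μM FeCl3. Inhibitors from DMSO at 100 μM final, in triplicate. Tetracycline (100 ng/mL) and 1% DMSO as controls. Incubated at 30 °C; A600 read at 15 h.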

Assay [5] in a line: Displacement of Fl-Sal-AMS from Mycobacterium tuberculosis MbtA expressed in Escherichia coli after 30 mins by fluorescence polarization assay. In general terms: In fluorescence polarisation assays a small probe gives low polarisation when free and higher when bound to something large.
The nature of assay [6]: Selectivity ratio of Kd for Mycobacterium tuberculosis MbtA to Kd for Acinetobacter baumanni BasE.
Assay [7] in a line: Displacement of Fl-Sal-AMS from Acinetobacter baumanni BasE expressed in Escherichia coli after 30 mins by fluorescence polarization assay. Set-up: species or system Acinetobacter baumannii. The following applies: read-out: Kd.

≈ marks a conversion by molar mass, not a printed value. Calls of active or inactive are those of the source. The rule behind the calls is not given here. Some results are limits rather than exact numbers.

As to `O=C(O)c1cc(-c2ccccc2)nc2c1cnn2Cc1ccncc1`, the outcome in assay [1] and in assay [4] was inactive. Besides, the MIC99 in assay [2] and in assay [3] was more than 125 µM throughout.
Turning to `CCOC(=O)c1cc(-c2ccc(Cl)s2)nc2c1cnn2Cc1ccncc1`, the MIC99 in assay [2] and in assay [3] was 25 µM (≈ 9.97 µg/mL) in each case.
Consider `CCOC(=O)c1cc(-c2ccc(C(=O)c3ccccc3)cc2)nc2c1cnn2Cc1ccncc1`, for which the MIC99 in assay [2] and in assay [3] was more than 125 µM in each case.
Consider `O=C(O)c1cc(-c2ccc(OCc3ccccc3)cc2)nc2c1cnn2Cc1ccncc1`, for which the result in assay [1] and in assay [4] was inactive. The Kd (as a rule, the constant that tells how readily two partners part at equilibrium) turned out to be 5.4 µM in assay [5] and 2.14 nM in assay [7]. The Selectivity ratio in assay [6] stood at 1000.
Consider `O=C(c1ccccc1)c1ccc(-c2cc(C(=O)O)c3cnn(Cc4ccncc4)c3n2)cc1`, for which the result in assay [1] and in assay [4] was inactive. Further, the MIC99 in assay [2] and in assay [3] was more than 125 µM each time.
For the compound `O=C(O)c1cc(-c2ccc(Cl)s2)nc2c1cnn2Cc1ccncc1`, the result in assay [1] and in assay [4] was inactive. For the same compound, the MIC99 in assay [2] and in assay [3] was 50 µM (≈ 18.5 µg/mL) throughout.
For `COc1ccc(-c2cc(C(=O)O)c3cnn(Cc4ccncc4)c3n2)cc1`, the result in assay [1] and in assay [4] was inactive. In addition, the Kd in assay [5] was 3.23 µM; in assay [7], 78.2 nM.
Take `CCOC(=O)c1cc(-c2ccc(Oc3ccccc3)cc2)nc2c1cnn2Cc1ccncc1`: the MIC99 (as a rule, an inhibitory concentration at the 99% level, which refers to growth in some studies and to a panel of isolates in others) in assay [2] is 100 µM (≈ 45 µg/mL); in assay [3], 50 µM (≈ 22.5 µg/mL).
`O=C(O)c1cc(-c2ccc(CO)cc2)nc2c1cnn2Cc1ccncc1`: the outcome in assay [1] and in assay [4] was inactive. Moreover, the Kd in assay [5] is 3.7 µM; in assay [7], 247 nM.
With `O=C(O)c1cc(-c2ccc(Oc3ccccc3)cc2)nc2c1cnn2Cc1ccncc1`, the result in assay [1] and in assay [4] was inactive. The MIC99 in assay [2] and in assay [3] was 25 µM (≈ 10.6 µg/mL) throughout.
On to `CCOC(=O)c1cc(-c2ccccc2)nc2c1cnn2Cc1ccncc1`, for which the result in assay [1] and in assay [4] was inactive. Moreover, the Kd was more than 100 µM in assay [5] and 2160 nM in assay [7]. The MIC99 was 125 µM (≈ 44.8 µg/mL) in assay [2] and more than 125 µM in assay [3].
As to `O=C(O)c1cc(/C=C/c2ccccc2)nc2c1cnn2Cc1ccncc1`, the outcome in assay [1] and in assay [4] was inactive. Also, the Kd in assay [5] is 5.1 µM; in assay [7], 280 nM.
Take `O=C(O)c1cc(-c2cccc(Cl)c2)nc2c1cnn2Cc1ccncc1`: the outcome in assay [1] and in assay [4] was inactive. Besides, the Kd was determined as 4.6 µM in assay [5] and 26 nM in assay [7].
Take `O=C(O)c1cc(-c2ccco2)nc2c1cnn2Cc1ccncc1`: the result in assay [1] and in assay [4] was inactive. For the same compound, the Kd in assay [5] turned out to be 19.5 µM; in assay [7], 342 nM.
Turning to `O=C(O)c1cc(-c2ccc(F)cc2F)nc2c1cnn2Cc1ccncc1`, the result in assay [1] and in assay [4] was inactive. The Kd in assay [5] is 8 µM; in assay [7], 42.6 nM.
Take `CCCNC(=O)c1cc(-c2ccccc2)nc2c1cnn2Cc1ccncc1`: the result in assay [1] and in assay [4] was inactive. Moreover, the Kd in assay [5] is more than 50 µM; in assay [7], 249 nM.
As for `O=C(O)c1cc(-c2ccc3[nH]ccc3c2)nc2c1cnn2Cc1ccncc1`, the result in assay [1] and in assay [4] was inactive. For the same compound, the Kd was 2.9 µM in assay [5] and 61.8 nM in assay [7].
In the case of `CNC(=O)c1cc(-c2ccccc2)nc2c1cnn2Cc1ccncc1`, the result in assay [1] and in assay [4] was inactive. For the same compound, the Kd is more than 50 µM in assay [5] and 420 nM in assay [7].
Turning to `CC(C)NC(=O)c1cc(-c2ccccc2)nc2c1cnn2Cc1ccncc1`, the outcome in assay [1] and in assay [4] was inactive. Also, the Kd is more than 100 µM in assay [5] and 164 nM in assay [7].
Take `O=C(O)c1cc(-c2cncnc2)nc2c1cnn2Cc1ccncc1`: the result in assay [1] and in assay [4] was inactive. Besides, the values for the Kd in assay [5] and in assay [7] were 13.6 µM and 583 nM, respectively.
On to `O=C(O)c1cc(-c2ccccc2O)nc2c1cnn2Cc1ccncc1`, for which the result in assay [1] and in assay [4] was inactive. Also, the Kd was 6.5 µM in assay [5] and 255 nM in assay [7].
Take `O=C(O)c1cc(N2CCOCC2)nc2c1cnn2Cc1ccncc1`: the outcome in assay [1] and in assay [4] was inactive. Also, the Kd in assay [5] is 29.1 µM; in assay [7], 1450 nM.
Take `O=C(NC1CC1)c1cc(-c2ccccc2)nc2c1cnn2Cc1ccncc1`: the outcome in assay [1] and in assay [4] was inactive. Further, the Kd in assay [5] is more than 100 µM; in assay [7] it was 150 nM.
Take `O=C(O)c1cc(-c2cn[nH]c2)nc2c1cnn2Cc1ccncc1`: the outcome in assay [1] and in assay [4] was inactive. Also, the figures for the Kd in assay [5] and in assay [7] were 27.9 µM and 2300 nM, respectively.
For the compound `CCCCCCCCCCCCOc1ccc(-c2cc(C(=O)O)c3cnn(Cc4ccncc4)c3n2)cc1`, the outcome in assay [1] and in assay [4] was inactive. Besides, the Kd was more than 50 µM in assay [5] and 28400 nM in assay [7].
Take `O=C(O)c1cc(-c2ccc(F)cc2)nc2c1cnn2Cc1ccncc1`: the result in assay [1] and in assay [4] was inactive. In addition, the Kd came out at 1.89 µM in assay [5] and 28 nM in assay [7].
